Measured values as given in ChEMBL document CHEMBL4014298, “Discovery of a series of 8-(1-phenylpyrrolidin-2-yl)-6-carboxamide-2-morpholino-4H-chromen-4-one as PI3Kβ/δ inhibitors for the treatment of PTEN-deficient tumours” (Bioorg Med Chem Lett, 2017).
Converted amounts (≈) assume the structure as drawn.

Experiments:
[1] = AUC in mouse at 30 umol/kg, po; assay type: ADME; conditions: in vivo
[2] = Lipophilicity, log D of the compound at pH 7.4; conditions: buffer
[3] = target: T1, Phosphatidylinositol 4,5-bisphosphate 3-kinase catalytic subunit delta isoform (Homo sapiens, UniProt O00329); experiment: Inhibition of PI3Kdelta in human JeKo1 B cells assessed as decrease in AKT phosphorylation at Ser473 measured after 1 hr; assay type: cell-based
T1 sequence (O00329 whole entry): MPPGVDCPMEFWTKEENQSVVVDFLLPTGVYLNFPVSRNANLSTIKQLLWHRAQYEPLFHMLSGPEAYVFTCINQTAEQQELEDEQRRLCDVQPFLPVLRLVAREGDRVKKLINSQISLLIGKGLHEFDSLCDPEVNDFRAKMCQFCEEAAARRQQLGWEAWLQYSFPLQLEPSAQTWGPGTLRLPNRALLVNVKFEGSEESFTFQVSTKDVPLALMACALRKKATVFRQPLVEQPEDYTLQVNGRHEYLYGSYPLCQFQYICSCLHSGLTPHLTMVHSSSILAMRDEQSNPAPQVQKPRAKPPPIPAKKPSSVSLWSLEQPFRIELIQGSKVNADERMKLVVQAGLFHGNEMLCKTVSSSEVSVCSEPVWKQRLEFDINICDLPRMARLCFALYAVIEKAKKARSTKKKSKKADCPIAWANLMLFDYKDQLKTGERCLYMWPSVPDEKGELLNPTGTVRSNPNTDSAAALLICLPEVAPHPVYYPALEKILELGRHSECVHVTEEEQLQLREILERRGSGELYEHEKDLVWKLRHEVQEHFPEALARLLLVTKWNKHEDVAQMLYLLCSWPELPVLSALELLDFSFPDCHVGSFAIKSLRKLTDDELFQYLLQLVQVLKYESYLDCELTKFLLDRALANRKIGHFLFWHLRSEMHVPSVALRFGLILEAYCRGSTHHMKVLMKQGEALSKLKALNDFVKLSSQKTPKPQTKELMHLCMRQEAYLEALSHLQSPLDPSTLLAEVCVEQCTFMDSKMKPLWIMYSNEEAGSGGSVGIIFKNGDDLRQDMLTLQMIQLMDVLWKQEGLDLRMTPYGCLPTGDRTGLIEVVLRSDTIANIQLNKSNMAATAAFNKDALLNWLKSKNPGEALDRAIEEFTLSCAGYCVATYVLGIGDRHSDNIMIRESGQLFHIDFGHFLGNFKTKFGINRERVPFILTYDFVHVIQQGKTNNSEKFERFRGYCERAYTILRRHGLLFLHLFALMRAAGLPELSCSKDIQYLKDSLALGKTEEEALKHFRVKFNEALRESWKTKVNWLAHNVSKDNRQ

[4] = target: Phosphatidylinositol 4,5-bisphosphate 3-kinase catalytic subunit gamma isoform (Homo sapiens, UniProt P48736); experiment: Inhibition of recombinant human PI3Kgamma using PIP2 as substrate preincubated for 20 mins followed by substrate addition measured after 80 mins in presence of ATP by Kinase Glo luminescence assay
Method in brief: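 Enzyme IC50 against PI3Kγ, single determination (n=1).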

[5] = Volume of distribution at steady state in dog blood at 4 umol/kg, iv or 10 umol/kg, po; assay type: ADME, organism-based, Canis lupus familiaris; conditions: read-out: Vdss
[6] = target: Phosphatidylinositol 4,5-bisphosphate 3-kinase catalytic subunit gamma isoform (Mus musculus, UniProt Q9JHG7); experiment: Inhibition of PI3Kgamma in mouse RAW264 cells assessed as decrease in AKT phosphorylation at Ser473; assay type: cell-based
Method in brief: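 Mouse monocytic RAW264 cells; inhibition of AKT Ser473 phosphorylation measured; single determination (n=1).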

[7] = target: Diacylglycerol kinase zeta (Homo sapiens, UniProt Q13574); experiment: Inhibition of human DGKzeta (1 to 929 residues) by ADP Glo HTS assay
Method in brief: (§1)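 Lipid kinase selectivity assessed in a 15-kinase panel (Dundee University lipid kinase panel), IC50 determined.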

[8] = target: Phosphatidylinositol 3-kinase regulatory subunit alpha (Homo sapiens, UniProt P27986); experiment: Inhibition of human PI3K p85alpha (1 to 724 residues) by ADP Glo HTS assay; method in brief: as §1
[9] = Oral bioavailability in mouse blood at 30 umol/kg; assay type: ADME, organism-based
[10] = Fraction unbound in human plasma; assay type: ADME, cell-free
Method in brief: (§2)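 Plasma protein binding in mouse, dog or human plasma, reported as fraction unbound (%).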

[11] = Fraction unbound in mouse plasma; assay type: ADME, cell-free; method in brief: as §2
[12] = target: Phosphatidylinositol 4,5-bisphosphate 3-kinase catalytic subunit alpha isoform (Homo sapiens, UniProt P42336); experiment: Inhibition of recombinant human PI3Kalpha using PIP2 as substrate preincubated for 20 mins followed by substrate addition measured after 80 mins in presence of ATP by Kinase Glo luminescence assay
[13] = target: Phosphatidylinositol 3-kinase regulatory subunit beta (Homo sapiens, UniProt O00459); experiment: Inhibition of human PI3K p85beta (1 to 724 residues) by ADP Glo HTS assay; method in brief: as §1
Cytochrome P450 2D6 = Cytochrome P450 2D6 (Homo sapiens, UniProt P10635); experiment: Inhibition of CYP2D6 (unknown origin); assay type: ADME
[14] = Clearance in mouse blood at 5 umol/kg, iv or 30 umol/kg, po; assay type: ADME, organism-based
[15] = target: Voltage-gated inwardly rectifying potassium channel KCNH2 (Homo sapiens, UniProt Q12809); experiment: Inhibition of human ERG
[16] = target: Phosphatidylinositol 4-kinase beta (Homo sapiens, UniProt Q9UBF8); experiment: Inhibition of human PIK4Cbeta (1 to 801 residues) by ADP Glo HTS assay; method in brief: as §1
PC-3 [17] = experiment: Antitumor activity against PTEN-deficient human PC3 cells xenografted in nude mouse assessed as tumor growth inhibition at 100 mg/kg, po bid relative to control; assay type: functional; conditions: PC-3, po, read-out: TGI
Method in brief: (§3)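 Nude mice bearing PTEN-deficient PC3 prostate tumour xenografts; compound given orally twice daily (b.i.d.) at 100 or 50 mg/kg over chronic dosing; tumour growth inhibition versus control determined at end of study.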

[18] = Intrinsic clearance in mouse hepatocytes assessed per million cells; assay type: ADME, cell-based, Hepatocyte; conditions: read-out: CLH
Method in brief: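 Intrinsic clearance measured in mouse or dog hepatocytes, expressed as CL_int in […].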

Sphingosine kinase 1 = Sphingosine kinase 1 (Homo sapiens, UniProt Q9NYA1); experiment: Inhibition of human SphK1 (1 to 384 residues) by ATP-Glo HTS assay; method in brief: as §1
[19] = target: Phosphatidylinositol 4,5-bisphosphate 3-kinase catalytic subunit beta isoform (Homo sapiens, UniProt P42338); experiment: Inhibition of recombinant human PI3Kbeta using PIP2 as substrate preincubated for 20 mins followed by substrate addition measured after 80 mins in presence of ATP by Kinase Glo luminescence assay
Choline kinase alpha = Choline kinase alpha (Homo sapiens, UniProt P35790); experiment: Inhibition of human CHKalpha (1 to 457 residues) by ADP Glo HTS assay; method in brief: as §1
PC-3 [20] = experiment: Antitumor activity against PTEN-deficient human PC3 cells xenografted in nude mouse assessed as tumor growth inhibition at 50 mg/kg, po bid relative to control; assay type: functional; conditions: PC-3, po, read-out: TGI; method in brief: as §3
[21] = Solubility of the compound in aqueous buffer at pH 6.5; assay type: physicochemical
Method in brief: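 Solubility from crystalline solid in aqueous buffer, pH 6.5, µg/mL.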

[22] = target: Diacylglycerol kinase gamma (Homo sapiens, UniProt P49619); experiment: Inhibition of human DGKgamma (1 to 752 residues) by ADP Glo HTS assay; method in brief: as §1

Voltage-gated inwardly rectifying potassium channel KCNH2, sequence (Q12809 whole entry, the tested form may be a part): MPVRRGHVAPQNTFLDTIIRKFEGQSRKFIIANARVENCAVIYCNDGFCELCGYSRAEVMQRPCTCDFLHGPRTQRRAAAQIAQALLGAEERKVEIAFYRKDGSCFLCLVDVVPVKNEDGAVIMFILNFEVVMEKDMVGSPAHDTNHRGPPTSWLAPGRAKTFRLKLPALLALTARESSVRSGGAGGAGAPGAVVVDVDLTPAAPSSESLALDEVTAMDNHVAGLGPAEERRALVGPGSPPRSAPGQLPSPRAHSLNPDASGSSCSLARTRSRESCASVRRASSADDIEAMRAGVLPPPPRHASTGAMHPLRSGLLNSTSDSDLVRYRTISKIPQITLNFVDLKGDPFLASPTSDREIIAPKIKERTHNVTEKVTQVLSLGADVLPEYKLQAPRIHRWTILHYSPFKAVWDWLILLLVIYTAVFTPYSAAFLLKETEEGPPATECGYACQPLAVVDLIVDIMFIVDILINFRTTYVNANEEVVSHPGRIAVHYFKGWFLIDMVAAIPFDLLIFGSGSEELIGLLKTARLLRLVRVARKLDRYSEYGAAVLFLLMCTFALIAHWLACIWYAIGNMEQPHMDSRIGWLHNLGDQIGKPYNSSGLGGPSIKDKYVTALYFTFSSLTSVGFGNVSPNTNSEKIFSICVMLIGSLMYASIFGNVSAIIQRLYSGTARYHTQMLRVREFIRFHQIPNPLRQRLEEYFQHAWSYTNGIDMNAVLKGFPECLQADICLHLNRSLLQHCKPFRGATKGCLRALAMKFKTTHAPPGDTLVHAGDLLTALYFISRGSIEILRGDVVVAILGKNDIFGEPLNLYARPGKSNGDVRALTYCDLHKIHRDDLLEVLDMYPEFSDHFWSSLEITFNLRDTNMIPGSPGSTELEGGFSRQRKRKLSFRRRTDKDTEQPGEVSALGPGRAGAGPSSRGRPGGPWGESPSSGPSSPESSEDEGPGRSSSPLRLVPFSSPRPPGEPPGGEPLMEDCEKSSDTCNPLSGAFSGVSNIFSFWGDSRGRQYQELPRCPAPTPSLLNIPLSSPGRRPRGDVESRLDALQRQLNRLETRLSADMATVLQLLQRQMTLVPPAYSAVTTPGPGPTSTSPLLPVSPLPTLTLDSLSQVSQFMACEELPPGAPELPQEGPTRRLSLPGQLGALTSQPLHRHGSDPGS
Phosphatidylinositol 4,5-bisphosphate 3-kinase catalytic subunit beta isoform, sequence (P42338 whole entry, the tested form may be a part, canonical isoform): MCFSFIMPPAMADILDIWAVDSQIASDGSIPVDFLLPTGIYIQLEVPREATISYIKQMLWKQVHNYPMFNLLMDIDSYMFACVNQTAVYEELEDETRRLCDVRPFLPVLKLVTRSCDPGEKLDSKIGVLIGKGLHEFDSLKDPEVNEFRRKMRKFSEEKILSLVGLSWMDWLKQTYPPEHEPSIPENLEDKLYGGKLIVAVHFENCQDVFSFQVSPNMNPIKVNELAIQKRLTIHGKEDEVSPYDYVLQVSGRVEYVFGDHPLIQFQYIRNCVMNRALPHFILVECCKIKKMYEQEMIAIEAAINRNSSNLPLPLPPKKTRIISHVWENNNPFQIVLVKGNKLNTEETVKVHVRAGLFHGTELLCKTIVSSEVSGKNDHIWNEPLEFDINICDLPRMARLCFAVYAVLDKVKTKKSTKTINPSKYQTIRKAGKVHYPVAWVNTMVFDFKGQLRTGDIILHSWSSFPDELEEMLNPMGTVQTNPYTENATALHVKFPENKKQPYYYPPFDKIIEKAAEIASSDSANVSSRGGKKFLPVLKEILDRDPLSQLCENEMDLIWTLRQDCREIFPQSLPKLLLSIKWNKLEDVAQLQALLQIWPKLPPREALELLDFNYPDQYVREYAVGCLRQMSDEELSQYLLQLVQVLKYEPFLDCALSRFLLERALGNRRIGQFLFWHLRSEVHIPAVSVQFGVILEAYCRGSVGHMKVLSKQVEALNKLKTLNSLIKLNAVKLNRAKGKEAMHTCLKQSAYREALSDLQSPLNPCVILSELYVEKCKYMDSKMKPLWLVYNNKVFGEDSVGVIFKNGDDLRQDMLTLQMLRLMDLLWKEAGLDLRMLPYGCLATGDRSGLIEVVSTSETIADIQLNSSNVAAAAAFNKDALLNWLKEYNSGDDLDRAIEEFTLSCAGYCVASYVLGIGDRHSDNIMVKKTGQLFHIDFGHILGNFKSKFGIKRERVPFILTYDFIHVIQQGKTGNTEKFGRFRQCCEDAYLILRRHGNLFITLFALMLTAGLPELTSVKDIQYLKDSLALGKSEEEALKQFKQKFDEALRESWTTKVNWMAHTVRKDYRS
Choline kinase alpha, sequence (P35790 whole entry, the tested form may be a part): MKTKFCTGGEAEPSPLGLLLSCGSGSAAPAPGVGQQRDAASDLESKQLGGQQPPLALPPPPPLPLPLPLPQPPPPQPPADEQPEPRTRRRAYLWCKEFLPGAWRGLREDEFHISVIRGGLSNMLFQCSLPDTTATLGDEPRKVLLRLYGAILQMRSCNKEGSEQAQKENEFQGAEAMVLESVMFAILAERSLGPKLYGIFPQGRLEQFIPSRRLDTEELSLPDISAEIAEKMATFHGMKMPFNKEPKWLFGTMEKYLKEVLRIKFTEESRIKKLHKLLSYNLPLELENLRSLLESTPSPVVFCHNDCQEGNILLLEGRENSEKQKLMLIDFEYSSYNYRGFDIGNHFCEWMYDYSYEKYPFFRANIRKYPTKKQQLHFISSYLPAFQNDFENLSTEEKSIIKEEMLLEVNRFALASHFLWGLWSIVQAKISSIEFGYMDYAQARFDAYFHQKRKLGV
Phosphatidylinositol 4,5-bisphosphate 3-kinase catalytic subunit gamma isoform (Mus musculus, UniProt Q9JHG7), sequence (Q9JHG7 whole entry, canonical isoform): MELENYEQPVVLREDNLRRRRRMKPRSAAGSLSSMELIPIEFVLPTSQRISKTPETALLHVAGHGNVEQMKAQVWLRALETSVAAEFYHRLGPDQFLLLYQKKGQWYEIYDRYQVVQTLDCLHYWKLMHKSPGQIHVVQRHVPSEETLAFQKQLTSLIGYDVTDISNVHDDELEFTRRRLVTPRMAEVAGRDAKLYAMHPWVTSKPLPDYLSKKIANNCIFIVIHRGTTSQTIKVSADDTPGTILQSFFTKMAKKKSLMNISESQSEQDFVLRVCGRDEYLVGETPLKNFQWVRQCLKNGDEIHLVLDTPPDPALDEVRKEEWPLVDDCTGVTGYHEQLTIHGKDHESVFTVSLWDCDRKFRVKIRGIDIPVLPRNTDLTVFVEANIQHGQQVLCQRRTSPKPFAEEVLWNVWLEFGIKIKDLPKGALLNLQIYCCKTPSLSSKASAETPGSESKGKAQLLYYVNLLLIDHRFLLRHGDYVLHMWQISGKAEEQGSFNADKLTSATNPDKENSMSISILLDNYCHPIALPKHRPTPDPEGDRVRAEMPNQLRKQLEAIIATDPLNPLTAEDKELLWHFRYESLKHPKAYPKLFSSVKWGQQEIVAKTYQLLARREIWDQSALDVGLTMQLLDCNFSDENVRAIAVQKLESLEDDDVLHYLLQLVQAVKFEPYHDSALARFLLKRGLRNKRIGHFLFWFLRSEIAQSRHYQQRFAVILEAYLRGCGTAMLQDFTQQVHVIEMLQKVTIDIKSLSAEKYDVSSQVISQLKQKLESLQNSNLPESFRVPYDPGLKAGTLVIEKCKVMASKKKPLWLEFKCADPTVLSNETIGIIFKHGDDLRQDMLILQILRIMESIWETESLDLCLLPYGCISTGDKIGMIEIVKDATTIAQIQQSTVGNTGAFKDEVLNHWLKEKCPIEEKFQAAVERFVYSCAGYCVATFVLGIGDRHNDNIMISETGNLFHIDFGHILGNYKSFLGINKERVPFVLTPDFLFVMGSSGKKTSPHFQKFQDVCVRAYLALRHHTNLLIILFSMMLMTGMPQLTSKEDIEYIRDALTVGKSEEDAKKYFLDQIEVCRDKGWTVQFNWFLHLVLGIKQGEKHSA
Phosphatidylinositol 4,5-bisphosphate 3-kinase catalytic subunit alpha isoform, sequence (P42336 whole entry, the tested form may be a part, canonical isoform): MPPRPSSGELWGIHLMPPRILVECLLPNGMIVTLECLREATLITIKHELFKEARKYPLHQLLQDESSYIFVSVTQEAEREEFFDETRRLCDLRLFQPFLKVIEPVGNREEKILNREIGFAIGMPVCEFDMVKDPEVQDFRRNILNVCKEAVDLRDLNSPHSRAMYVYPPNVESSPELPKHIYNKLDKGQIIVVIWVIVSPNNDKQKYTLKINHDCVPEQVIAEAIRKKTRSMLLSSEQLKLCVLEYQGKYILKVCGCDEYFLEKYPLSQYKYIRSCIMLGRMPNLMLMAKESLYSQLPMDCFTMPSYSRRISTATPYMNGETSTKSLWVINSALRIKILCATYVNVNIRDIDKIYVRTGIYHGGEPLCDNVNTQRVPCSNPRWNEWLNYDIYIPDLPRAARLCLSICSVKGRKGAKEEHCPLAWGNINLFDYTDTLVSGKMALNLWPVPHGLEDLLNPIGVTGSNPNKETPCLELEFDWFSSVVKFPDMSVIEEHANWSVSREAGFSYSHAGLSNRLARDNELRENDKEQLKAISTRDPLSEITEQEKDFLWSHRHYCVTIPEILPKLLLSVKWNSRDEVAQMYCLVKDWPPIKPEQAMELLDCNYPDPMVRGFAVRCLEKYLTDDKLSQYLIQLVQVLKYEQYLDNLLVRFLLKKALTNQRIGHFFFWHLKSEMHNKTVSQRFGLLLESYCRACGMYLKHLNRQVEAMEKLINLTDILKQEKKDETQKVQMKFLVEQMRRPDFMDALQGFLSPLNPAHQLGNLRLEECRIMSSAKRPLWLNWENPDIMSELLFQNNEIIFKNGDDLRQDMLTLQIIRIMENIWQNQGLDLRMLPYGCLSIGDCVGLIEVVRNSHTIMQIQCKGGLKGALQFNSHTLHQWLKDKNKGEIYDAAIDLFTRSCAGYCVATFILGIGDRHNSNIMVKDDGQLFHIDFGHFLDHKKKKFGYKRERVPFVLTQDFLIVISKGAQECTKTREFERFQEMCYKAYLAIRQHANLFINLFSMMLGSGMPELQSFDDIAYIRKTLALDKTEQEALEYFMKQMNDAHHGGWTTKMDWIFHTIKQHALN

AUC [1]: 2.8 µM·h
logD [2]: 2.5
IC50 [3]: 0.014 µM
IC50 [4]: 0.19 µM
Vd [5]: 1.2 L/kg
IC50 [6]: 1.5 µM
IC50 [7]: > 50 µM
IC50 [8]: > 50 µM
bioavailability [9]: 26%
fraction unbound [10]: 0.17
fraction unbound [11]: 0.19
IC50 [12]: 0.013 µM
IC50 [13]: > 50 µM
IC50 (Cytochrome P450 2D6): > 30 µM
clearance [14]: 60 mL/min/kg
IC50 [16]: > 50 µM
hepatocyte CLint [18]: 68 µL/min/1e6 cells
IC50 (Sphingosine kinase 1): 29 µM
IC50 [19]: 0.0071 µM
IC50 (Choline kinase alpha): > 50 µM
solubility [21]: 230 µg/mL (≈ 438 µM)
IC50 [22]: > 50 µM
SMILES: O=C(c1cc([C@H]2CCCN2c2cc(F)cc(F)c2)c2oc(N3CCOCC3)cc(=O)c2c1)N1CCOCC1
IC50 [15]: 45 µM
inhibition in vivo at 100 mg/kg (PC-3 [17]): 83%
inhibition in vivo at 50 mg/kg (PC-3 [20]): 71%
